Experimental data pooled from the literature.
Lines come from different studies, so protocols differ.

For `CCC[C@H](NC(=O)[C@@H]1CCCN1C(=O)[C@@H](NC(=O)[C@H](N)CC(N)=O)[C@@H](C)CC)C(=O)N[C@@H](CC(C)C)C(=O)N[C@@H](Cc1ccc(O)cc1)C(=O)N[C@H](CO)C(=O)N[C@@H](Cc1ccccc1)C(=O)N[C@@H](C)C(=O)N[C@H](CO)C(N)=O`, the AUC(0-t) was 1200 ng·h/mL (rat, plasma; subcutaneous, 10 mg/kg, single dose).
With `CC1(CN)CCN(c2cnc3c(Sc4ccncc4Cl)n[nH]c3n2)CC1` the AUC was 411 ng·h/mL (male Sprague-Dawley rat, plasma; oral, 10 mg/kg).
`COc1ccc2cc3n(c(=O)c2c1OC)CCc1cc2c(cc1-3)OCO2` gave an AUC(0-inf) of 985 ng·h/mL (male Sprague-Dawley rat, blood; oral, 50 mg/kg).
The AUC(0-t) of `C[C@H]1[C@@H](O)O[C@@H]2O[C@@]3(C)CC[C@H]4[C@H](C)CC[C@@H]1[C@@]24OO3` is reported as 197 ng·h/mL (Sprague-Dawley rat, plasma; oral, 10 mg/kg).
With `O=c1cc(-c2ccc(O)c(O)c2)oc2cc(O)cc(O)c12` the AUC(0-inf) was 98.6 ng·h/mL (male Sprague-Dawley rat, plasma; oral, 30 mg/kg).
The AUC(0-t) of `C=C(F)C(=O)N1CCN(c2nc(OC[C@@H]3CCCN3C)nc3c2CCN(c2cccc4cccc(Cl)c24)C3)C[C@@H]1CC#N` is reported as 1860 ng·h/mL (male Sprague-Dawley rat, plasma; intravenous, 5 mg/kg).
`N#C[C@@]12C[C@@H]1[C@@H](n1cnc3c(N[C@@H](C4CCC4)C4CC4)nc(I)nc31)[C@H](O)[C@@H]2O` has an AUC(0-inf) of 19.2 ng·h/mL (male Wistar rat, plasma; oral, 1 mg/kg).
`O=C1CC[C@H](N2Cc3cc(N4CCN(CC5CCN(c6ccc([C@@H]7c8ccc(O)cc8CC[C@@H]7c7ccccc7)cc6)CC5)CC4)ccc3C2=O)C(=O)N1` has an AUC(0-t) of 11000 ng·h/mL (female Sprague-Dawley rat, plasma; oral, 20 mg/kg, fasted).
`O=C1c2ccncc2C(=O)c2c1[nH]c1ccccc21` gave an AUC(0-inf) of 8.58 µM·h (rat, plasma; intravenous, 5 mg/kg, single dose).
`O=C(C=Cc1ccccc1)Nc1cc(-c2ccnc(N3CCC(O)CC3)c2)ccn1` gave an AUC(0-inf) of 1400 ng·h/mL (female Sprague-Dawley rat, plasma; oral, 50 mg/kg).
For `Cc1c(C(=O)O)ccc2c3n(nc12)[C@@H]1[C@H](C3)N(CC2CC2)[C@@]2(C(=O)Nc3cc(Cl)ccc32)[C@H]1c1cccc(Cl)c1F`, the AUC(0-inf) was 64.2 µM·h (male rat, plasma; oral, 2 mg/kg).
`CC(=Nc1ccc(N=Cc2cnccn2)cc1)N(C)C` gave an AUC(0-t) of 305 ng·h/mL (male Sprague-Dawley rat, plasma; oral, 200 mg/kg).
